In ChEMBL document CHEMBL1629532, “Design, synthesis, and structure-activity relationships of 3-ethynyl-1H-indazoles as inhibitors of the phosphatidylinositol 3-kinase signaling pathway” (J Med Chem, 2010):

Key:
[1] = target: Maternal embryonic leucine zipper kinase (Homo sapiens) (UniProt Q14680); assay: Inhibition of MELK at 10 uM
[2] = target: T1, Phosphatidylinositol 4,5-bisphosphate 3-kinase catalytic subunit delta isoform (Homo sapiens, UniProt O00329); assay: Inhibition of PI3Kdelta; conditions: read-out: I50
T1 sequence (O00329 whole entry): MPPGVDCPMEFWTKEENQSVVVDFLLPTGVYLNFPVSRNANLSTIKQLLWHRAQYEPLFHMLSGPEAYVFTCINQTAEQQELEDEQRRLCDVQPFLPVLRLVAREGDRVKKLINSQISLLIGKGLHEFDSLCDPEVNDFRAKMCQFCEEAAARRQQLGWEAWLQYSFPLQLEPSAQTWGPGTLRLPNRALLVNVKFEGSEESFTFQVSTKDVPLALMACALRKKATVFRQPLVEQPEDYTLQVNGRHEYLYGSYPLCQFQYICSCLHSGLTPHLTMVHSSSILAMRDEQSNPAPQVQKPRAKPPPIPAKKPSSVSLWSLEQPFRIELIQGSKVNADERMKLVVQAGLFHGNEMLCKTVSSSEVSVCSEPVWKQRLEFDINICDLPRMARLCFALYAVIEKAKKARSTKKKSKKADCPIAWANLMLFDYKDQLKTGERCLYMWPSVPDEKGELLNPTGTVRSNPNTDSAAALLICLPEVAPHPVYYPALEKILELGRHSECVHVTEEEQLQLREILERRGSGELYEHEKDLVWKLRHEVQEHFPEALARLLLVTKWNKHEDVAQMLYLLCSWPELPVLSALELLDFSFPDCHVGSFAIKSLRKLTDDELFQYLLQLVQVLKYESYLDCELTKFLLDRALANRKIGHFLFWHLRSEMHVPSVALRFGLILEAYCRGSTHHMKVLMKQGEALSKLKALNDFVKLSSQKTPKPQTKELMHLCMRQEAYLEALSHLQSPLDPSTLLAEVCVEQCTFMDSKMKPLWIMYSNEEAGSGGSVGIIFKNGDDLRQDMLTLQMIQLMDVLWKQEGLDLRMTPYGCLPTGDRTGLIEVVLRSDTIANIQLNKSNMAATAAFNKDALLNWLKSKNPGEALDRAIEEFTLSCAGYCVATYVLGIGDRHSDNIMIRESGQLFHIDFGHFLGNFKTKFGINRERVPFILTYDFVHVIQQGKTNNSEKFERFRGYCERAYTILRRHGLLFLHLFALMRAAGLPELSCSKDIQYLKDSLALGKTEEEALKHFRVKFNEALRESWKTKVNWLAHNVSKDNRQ

[3] = target: NUAK family SNF1-like kinase 1 (Homo sapiens) (UniProt O60285); assay: Inhibition of NUAK1 at 10 uM
Chain of NUAK family SNF1-like kinase 1 (Homo sapiens) (O60285 whole entry): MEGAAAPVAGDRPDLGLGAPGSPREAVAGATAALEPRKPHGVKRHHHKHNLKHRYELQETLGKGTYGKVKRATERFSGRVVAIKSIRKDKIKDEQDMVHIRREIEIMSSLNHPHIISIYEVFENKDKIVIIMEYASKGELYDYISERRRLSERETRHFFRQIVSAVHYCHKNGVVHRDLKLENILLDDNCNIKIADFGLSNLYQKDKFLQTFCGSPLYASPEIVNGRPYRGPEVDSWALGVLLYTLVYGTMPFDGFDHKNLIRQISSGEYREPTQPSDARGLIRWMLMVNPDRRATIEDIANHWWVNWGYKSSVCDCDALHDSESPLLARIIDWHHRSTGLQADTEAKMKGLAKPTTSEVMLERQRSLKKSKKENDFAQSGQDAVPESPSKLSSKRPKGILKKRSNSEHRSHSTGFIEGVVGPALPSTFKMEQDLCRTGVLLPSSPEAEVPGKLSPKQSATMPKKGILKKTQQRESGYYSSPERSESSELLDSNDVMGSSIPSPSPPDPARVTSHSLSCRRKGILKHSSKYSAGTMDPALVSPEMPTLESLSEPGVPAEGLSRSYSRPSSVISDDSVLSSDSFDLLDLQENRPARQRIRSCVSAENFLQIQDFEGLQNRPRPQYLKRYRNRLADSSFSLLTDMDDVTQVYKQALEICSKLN

[4] = target: Vascular endothelial growth factor receptor 2 (Homo sapiens) (UniProt P35968); assay: Inhibition of KDR at 10 uM
[5] = target: Leucine-rich repeat serine/threonine-protein kinase 2 (Homo sapiens) (UniProt Q5S007); assay: Inhibition of LRKK2 at 10 uM
Chain of Leucine-rich repeat serine/threonine-protein kinase 2 (Homo sapiens) (Q5S007 whole entry): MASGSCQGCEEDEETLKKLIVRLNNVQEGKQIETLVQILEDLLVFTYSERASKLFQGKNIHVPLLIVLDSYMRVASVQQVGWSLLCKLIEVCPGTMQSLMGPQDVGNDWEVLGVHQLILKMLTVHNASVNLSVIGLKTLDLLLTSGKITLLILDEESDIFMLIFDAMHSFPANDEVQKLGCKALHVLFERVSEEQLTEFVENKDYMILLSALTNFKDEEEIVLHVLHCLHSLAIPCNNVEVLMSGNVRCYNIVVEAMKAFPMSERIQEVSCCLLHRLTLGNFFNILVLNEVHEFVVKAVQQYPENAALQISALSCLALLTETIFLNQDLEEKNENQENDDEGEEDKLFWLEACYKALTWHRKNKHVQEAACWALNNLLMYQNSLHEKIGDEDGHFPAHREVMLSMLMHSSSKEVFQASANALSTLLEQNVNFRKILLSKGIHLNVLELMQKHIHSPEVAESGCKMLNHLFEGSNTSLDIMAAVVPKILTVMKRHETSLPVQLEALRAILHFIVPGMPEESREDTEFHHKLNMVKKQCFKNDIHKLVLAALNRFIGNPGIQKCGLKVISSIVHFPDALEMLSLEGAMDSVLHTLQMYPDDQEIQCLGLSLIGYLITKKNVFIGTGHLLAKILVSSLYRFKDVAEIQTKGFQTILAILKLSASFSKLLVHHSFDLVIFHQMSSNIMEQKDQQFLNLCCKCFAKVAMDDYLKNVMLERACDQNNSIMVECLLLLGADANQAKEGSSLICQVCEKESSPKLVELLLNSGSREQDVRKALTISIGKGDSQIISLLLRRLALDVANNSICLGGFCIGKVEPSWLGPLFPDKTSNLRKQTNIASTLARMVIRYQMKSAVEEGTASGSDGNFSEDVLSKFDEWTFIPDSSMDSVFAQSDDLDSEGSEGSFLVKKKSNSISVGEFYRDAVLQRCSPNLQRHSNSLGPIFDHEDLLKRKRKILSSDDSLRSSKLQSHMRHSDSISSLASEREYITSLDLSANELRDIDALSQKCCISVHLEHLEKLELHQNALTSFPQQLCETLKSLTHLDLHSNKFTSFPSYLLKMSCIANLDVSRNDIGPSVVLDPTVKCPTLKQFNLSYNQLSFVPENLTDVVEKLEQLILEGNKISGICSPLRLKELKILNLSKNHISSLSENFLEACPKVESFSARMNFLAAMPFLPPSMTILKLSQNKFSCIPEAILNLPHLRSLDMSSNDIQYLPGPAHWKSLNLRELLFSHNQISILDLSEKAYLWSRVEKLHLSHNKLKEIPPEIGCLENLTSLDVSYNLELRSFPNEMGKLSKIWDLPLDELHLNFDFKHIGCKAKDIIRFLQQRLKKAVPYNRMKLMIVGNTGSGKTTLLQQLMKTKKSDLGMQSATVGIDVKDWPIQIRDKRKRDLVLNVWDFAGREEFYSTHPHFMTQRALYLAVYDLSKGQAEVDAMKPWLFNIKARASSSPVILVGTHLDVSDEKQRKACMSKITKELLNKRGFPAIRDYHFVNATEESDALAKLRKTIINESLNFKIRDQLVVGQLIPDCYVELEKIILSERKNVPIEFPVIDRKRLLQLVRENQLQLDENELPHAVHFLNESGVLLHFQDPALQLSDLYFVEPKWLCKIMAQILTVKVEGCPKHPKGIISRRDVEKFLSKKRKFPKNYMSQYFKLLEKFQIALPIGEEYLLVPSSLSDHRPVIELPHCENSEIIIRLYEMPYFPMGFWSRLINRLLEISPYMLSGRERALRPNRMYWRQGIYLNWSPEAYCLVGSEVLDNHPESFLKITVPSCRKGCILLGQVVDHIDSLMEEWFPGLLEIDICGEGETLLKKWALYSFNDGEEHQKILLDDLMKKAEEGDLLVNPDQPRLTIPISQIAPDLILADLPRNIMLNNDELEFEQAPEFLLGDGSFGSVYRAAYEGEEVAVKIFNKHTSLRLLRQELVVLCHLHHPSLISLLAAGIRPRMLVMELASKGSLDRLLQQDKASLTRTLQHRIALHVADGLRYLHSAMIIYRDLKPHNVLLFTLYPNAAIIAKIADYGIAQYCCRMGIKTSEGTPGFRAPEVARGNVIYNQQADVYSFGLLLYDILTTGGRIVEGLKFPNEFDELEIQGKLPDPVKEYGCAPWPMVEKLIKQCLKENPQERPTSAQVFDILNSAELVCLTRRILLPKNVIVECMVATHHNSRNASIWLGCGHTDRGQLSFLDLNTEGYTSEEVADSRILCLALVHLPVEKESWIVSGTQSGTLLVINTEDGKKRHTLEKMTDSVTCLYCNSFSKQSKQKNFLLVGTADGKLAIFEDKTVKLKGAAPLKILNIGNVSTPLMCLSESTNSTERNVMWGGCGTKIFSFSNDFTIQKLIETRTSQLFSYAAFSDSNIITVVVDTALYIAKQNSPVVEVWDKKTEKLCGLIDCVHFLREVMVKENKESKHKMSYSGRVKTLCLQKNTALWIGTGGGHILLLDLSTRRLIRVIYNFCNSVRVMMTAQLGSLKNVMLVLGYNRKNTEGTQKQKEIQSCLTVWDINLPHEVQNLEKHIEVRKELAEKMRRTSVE

[6] = target: Tyrosine-protein kinase ABL1 (Homo sapiens) (UniProt P00519); assay: Inhibition of ABL1 […] mutant at 10 uM
[7] = target: Myosin light chain kinase 2, skeletal/cardiac muscle (Homo sapiens) (UniProt Q9H1R3); assay: Inhibition of MYLK2 at 10 uM
Chain of Myosin light chain kinase 2, skeletal/cardiac muscle (Homo sapiens) (Q9H1R3 whole entry): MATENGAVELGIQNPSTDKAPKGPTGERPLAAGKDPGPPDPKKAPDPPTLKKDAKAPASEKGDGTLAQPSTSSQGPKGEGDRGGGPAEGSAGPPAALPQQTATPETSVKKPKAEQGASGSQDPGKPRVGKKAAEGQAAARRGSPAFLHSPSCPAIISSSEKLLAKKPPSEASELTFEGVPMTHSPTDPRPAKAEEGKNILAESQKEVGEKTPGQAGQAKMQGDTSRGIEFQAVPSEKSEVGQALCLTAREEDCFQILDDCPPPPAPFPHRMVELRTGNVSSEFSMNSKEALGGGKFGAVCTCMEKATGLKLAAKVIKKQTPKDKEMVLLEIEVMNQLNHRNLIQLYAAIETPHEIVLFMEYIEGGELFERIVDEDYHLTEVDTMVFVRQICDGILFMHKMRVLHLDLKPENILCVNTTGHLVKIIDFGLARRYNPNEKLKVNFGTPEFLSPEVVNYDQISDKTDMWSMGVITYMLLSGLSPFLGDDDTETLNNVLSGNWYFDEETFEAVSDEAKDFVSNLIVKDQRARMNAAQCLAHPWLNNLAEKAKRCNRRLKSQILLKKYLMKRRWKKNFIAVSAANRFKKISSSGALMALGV

[8] = test system: MCF7; assay: Growth inhibition of human MCF7 cells after 72 hrs by ATPlite assay; assay type: functional; conditions: MCF7, 72 h
Summary of the method: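 Cells seeded at about 3000 per well, grown 24 h, then given fresh medium and test compound in triplicate at 0.5 to 100µM in DMSO (0.5% final). Exposure 72 h at 37 °C, 5% CO₂. Viability measured by ATPlite luminescence and normalized to DMSO-treated controls. GI50 obtained by curve fitting. HeLa cultured in DMEM/10% FBS; MCF7, MDA-MB-231 and PC3 cultured in RPMI+GlutaMAX/10% FBS.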

[9] = test system: Leucine-rich repeat serine/threonine-protein kinase 2 (Homo sapiens), Q5S007 [G2019S]; assay: Inhibition of LRKK2 G2019S mutant at 10 uM
Chain of Leucine-rich repeat serine/threonine-protein kinase 2 (Homo sapiens), Q5S007 [G2019S] (Q5S007 whole entry G2019S): as the sequence (Q5S007 whole entry) above, with G2019S counted along it

[10] = target: Serine/threonine-protein kinase Sgk1 (Homo sapiens) (UniProt O00141); assay: Inhibition of SGK1 at 10 uM
Chain of Serine/threonine-protein kinase Sgk1 (Homo sapiens) (O00141 whole entry): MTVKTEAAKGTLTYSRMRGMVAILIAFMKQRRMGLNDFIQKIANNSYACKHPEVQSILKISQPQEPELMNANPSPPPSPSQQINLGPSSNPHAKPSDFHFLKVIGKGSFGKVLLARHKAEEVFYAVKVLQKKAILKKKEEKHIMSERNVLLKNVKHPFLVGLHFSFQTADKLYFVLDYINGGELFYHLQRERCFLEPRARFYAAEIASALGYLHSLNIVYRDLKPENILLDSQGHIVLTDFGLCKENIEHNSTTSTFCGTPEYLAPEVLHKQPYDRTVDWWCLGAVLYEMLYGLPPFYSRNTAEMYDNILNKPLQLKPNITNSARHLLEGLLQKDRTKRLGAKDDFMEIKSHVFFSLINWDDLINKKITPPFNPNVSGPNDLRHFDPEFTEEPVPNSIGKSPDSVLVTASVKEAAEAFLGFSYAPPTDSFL

[11] = target: T2, 3-phosphoinositide-dependent protein kinase 1 (Homo sapiens, UniProt O15530); assay: Inhibition of PDK1 by Z'-LYTE kinase activity assay
T2 sequence (O15530 whole entry): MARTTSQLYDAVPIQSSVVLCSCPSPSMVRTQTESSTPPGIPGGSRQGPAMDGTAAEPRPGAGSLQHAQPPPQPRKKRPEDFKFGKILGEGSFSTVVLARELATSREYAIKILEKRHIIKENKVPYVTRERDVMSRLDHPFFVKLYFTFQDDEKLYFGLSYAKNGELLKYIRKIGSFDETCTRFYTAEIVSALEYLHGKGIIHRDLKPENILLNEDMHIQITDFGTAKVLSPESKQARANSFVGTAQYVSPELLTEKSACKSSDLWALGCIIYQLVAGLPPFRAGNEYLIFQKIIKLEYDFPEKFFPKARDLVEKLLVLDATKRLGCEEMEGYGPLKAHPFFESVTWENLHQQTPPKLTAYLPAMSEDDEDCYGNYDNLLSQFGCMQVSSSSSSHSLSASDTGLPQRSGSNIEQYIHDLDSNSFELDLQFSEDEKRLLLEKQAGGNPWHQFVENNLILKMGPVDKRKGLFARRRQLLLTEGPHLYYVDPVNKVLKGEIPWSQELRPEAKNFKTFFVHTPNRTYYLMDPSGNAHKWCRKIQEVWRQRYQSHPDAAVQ

Chain of Maternal embryonic leucine zipper kinase (Homo sapiens) (Q14680 whole entry, looked up, canonical isoform): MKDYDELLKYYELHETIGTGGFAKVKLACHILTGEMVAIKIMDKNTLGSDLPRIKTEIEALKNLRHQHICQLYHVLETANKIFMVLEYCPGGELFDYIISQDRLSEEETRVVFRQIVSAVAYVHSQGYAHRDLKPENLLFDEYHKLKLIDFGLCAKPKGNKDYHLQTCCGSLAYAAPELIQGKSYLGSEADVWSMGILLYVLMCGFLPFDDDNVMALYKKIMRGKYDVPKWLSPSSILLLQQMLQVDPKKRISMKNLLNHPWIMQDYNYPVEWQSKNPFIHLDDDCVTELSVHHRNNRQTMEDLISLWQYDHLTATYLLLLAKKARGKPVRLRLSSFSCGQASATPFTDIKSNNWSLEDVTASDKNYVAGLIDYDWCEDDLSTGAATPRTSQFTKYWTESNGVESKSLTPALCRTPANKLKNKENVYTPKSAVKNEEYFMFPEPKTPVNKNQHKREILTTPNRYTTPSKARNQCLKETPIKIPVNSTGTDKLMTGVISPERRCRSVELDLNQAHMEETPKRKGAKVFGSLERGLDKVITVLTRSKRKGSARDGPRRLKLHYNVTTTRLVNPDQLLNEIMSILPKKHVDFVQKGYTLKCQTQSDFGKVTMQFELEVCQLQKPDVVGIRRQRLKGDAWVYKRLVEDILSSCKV

inhibition [1]: > 50% | IC50 [2]: 39 µM | inhibition [3]: > 50% | inhibition [4]: > 50% | inhibition [5]: > 50% | inhibition [6]: > 50% | inhibition [7]: > 50% | GI50 [8]: 2.58 µM | inhibition [9]: > 50% | inhibition [10]: > 50% | IC50 [11]: 3.87 µM
Compound: C(#Cc1n[nH]c2ccccc12)c1ccncc1
